Assay [1] in a line: DPPH radical scavenging activity. The assay is classed as functional. In a few lines:
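Samples dissolved in EtOH and diluted to 500, 100, 50 and 10 µg/mL (concentrations before mixing). Each 20 µL aliquot was mixed immediately with 180 µL DPPH, with an EtOH blank. After 20 min, A517 was read. Scavenging was taken as the fall in DPPH absorbance relative to a sample-free DPPH control. IC50 was interpolated from concentration-inhibition curves as the mean of triplicates.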
For orientation: The DPPH test is a chemical assay of radical scavenging.

Assay [2] has as its system PC-12. Put plainly: Neurotrophic effect in rat PC12 cells. In kind it is functional, cell-based. In a few lines: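 PC12 cells without NGF were exposed to test compounds at 1–100 µM and examined for neurotrophic activity.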
Assay [3] concerns PC-12. Put plainly: Neurotrophic effect in rat NGF-induced PC12 cells upto 100 uM. The assay is classed as functional, cell-based. In outline: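 PC12 cells were co-treated with NGF and test compounds at 1–100 µM, then checked for neurotrophic effects.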

Molecules are shown by their SMILES. The source made the active and inactive calls. The rule behind the calls is not given here.

Broadly, the IC50 is the concentration that gives 50% inhibition. In the case of `O=C1C[C@H](c2ccc(O)c(O)c2)c2c(O)cc3c(c2O1)C[C@@H](O)[C@@H](c1ccc(O)c(O)c1)O3` [CINCHONAIN IC], the IC50 in assay [1] was 2.5 µM.
Same read-out and setting: to `O=C1C[C@@H](c2ccc(O)c(O)c2)c2c(O)cc3c(c2O1)C[C@@H](O)[C@@H](c1ccc(O)c(O)c1)O3` [CINCHONAIN ID] belongs 2.3 µM; to `O=C1C[C@H](c2ccc(O)c(O)c2)c2c(cc(O)c3c2O[C@H](c2ccc(O)c(O)c2)[C@H](O)C3)O1` [CINCHONAIN IB], 5.1 µM.
Consider `O=C1C[C@@H](c2ccc(O)c(O)c2)c2c(cc(O)c3c2O[C@H](c2ccc(O)c(O)c2)[C@H](O)C3)O1` [CINCHONAIN IA], for which the IC50 in assay [1] was found to be 9.4 µM. The outcome with PC-12 [2] and in the assay on PC-12 [3] was inactive.
`COC(=O)C[C@H]1c2cc(O)c(O)cc2Oc2cc(O)c3c(c21)O[C@H](c1ccc(O)c(O)c1)[C@H](O)C3` [CATIGUANIN B] yielded an IC50 in assay [1] of 6.7 µM.
The same measure, in the same setting: to `Oc1cc(O)c2c(c1)O[C@H](c1ccc(O)c(O)c1)[C@@H](O)C2` [CATECHIN] belongs 10 µM.
Consider `COC(=O)C[C@@H]1c2cc(O)c(O)cc2Oc2cc(O)c3c(c21)O[C@H](c1ccc(O)c(O)c1)[C@H](O)C3` [CATIGUANIN A], for which the IC50 in assay [1] was determined as 7.1 µM. Further, the result in the assay with PC-12 [2] and in the assay with PC-12 [3] was inactive.

Values taken from ChEMBL document CHEMBL1141358, “Antioxidant phenylpropanoid-substituted epicatechins from Trichilia catigua” (J Nat Prod, 2007).
